Assay outcomes from PubChem.
An excerpt weighted towards active compounds, which were near 0.99% of everything screened.
ABCG2 inh – ABCG2 efflux pump inhibitors, primary screen, multiplex with ABCB1, IgMXP3 cells, flow cytometry | Broad substrate specificity ATP-binding cassette transporter ABCG2 (Homo sapiens), Q9UNQ0 | JC-1 efflux | inhibition, % at 6.6 µM | 190,000 compounds, 0.1% hits | AID 1325, 2008;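 active = inhibition above 80%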;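 also: 0% = DMSO and 100% = nicardipine control wells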
Target sequence (Q9UNQ0 whole entry, looked up): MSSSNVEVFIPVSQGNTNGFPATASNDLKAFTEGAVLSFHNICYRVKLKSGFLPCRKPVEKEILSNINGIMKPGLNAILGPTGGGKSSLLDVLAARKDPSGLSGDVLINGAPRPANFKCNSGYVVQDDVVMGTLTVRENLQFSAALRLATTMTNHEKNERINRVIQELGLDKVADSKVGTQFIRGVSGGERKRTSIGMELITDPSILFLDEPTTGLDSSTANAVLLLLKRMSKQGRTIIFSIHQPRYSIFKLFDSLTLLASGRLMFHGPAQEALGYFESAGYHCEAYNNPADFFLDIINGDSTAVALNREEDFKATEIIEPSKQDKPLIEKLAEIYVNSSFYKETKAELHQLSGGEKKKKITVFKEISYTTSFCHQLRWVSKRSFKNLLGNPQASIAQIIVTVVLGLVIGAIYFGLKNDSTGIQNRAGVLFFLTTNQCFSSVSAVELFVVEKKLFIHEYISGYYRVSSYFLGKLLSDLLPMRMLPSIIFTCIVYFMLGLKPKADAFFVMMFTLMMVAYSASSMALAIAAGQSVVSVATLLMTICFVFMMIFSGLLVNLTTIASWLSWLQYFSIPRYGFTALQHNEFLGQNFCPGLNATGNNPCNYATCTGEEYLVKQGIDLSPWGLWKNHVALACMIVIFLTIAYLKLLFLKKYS
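System: two drug-resistant human cell lines, ABCG2 and ABCB1; controls: nicardipine high and DMSO low controls; times: 10 min exposure at 25 °C with rotation, no wash; detection: flow cytometry of retained JC-1 fluorescence; read-out basis: percent efflux inhibition, scaled nicardipine 100% to DMSO 0%; doses: one concentration, 6.6 µM final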
GRK2 inh – compounds blocking aptamer binding on GRK2 – biochemical, human GRK2, bead flow cytometry, HTS, primary screen | Beta-adrenergic receptor kinase 1 (Homo sapiens), P25098 | FAM-aptamer displacement from GRK2 | inhibition of aptamer binding, % at 10 µM | 330,000 compounds, 0.59% hits;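 active = inhibition of aptamer binding above 40%, roughly 3 SD of noise, on plates passing a quality check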;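 also: median bead fluorescence of bound FAM aptamer so fluorescent compounds give negative values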
Tn7 DDE FP – inhibitors of Tn7 peptide binding to fibrin DD(E), primary screen, biochemical, fluorescence polarization, human fibrin, Tn7 probe. Fibrinogen beta chain (Homo sapiens), P02675. FP displacement of FITC-Tn7 peptide from fibrin DD(E); 0% = median of compound wells per plate. inhibition, % at 8.3 µM. 370,000 compounds, 0.13% hits;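 active = inhibition above the mean of compounds falling within the control limits plus 3 SD of them, cut at about 14% in these data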;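 also: 0% = plate median of compound wells and 100% = 10 µM Aha-Tn7 peptide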
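assay system = human clot-derived fibrin DD(E) complex | quantity = Fibrin-DD(E) at 2 µM final | timing = 10 min preincubation, 3 h with tracer, room temperature | signal = fluorescence polarization | measure = percent inhibition | benchmarks = high control wells with 10 µM unlabelled Aha-Tn7 peptide (full inhibition) | replicates = singlicate testing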
Tn6 DDE FP – inhibitors of Tn6 peptide binding to fibrin DD(E), primary screen, biochemical, fluorescence polarization, human fibrin, Tn6 probe | Fibrin DD(E) TRITC-Tn6 fluorescence polarization displacement | inhibition, % at 8.3 µM | 370,000 compounds, 0.21% hits | Fibrinogen beta chain (Homo sapiens), P02675;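 active = inhibition above a per-campaign cutoff: mean of compounds within control limits plus 3 SD, cut at about 15% in these data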;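 also: 0% = median of all compound wells on the plate and 100% = blocking peptide control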
ABCB1 inh – ABCB1 efflux pump inhibitors, primary screen, cell-based, multiplex, flow cytometry, ABCG2 counter-screen; ATP-dependent translocase ABCB1 (Homo sapiens), P08183; CCRF-Adr cells, JC-1 efflux; inhibition, % at 6.6 µM; 190,000 compounds, 0.067% hits; AID 1326, 2008; in the data active = inhibition above about 40%;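 also: 0% = vehicle and 100% = reference inhibitor; higher value means more JC-1 retained so stronger ABCB1 efflux block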
Insulin prom up – insulin promoter activators in MIN6 cells, imaging, high-content screening, mouse beta cells; MIN6 insulin promoter-GFP reporter; active compounds read high; z-score at 5 µM; 190,000 compounds, 0.3% hits; AID 1625, 2009;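 active = z-score above 3 at 5 µM with at least 500 cells counted in the well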
GRK2 CP1 – GRK2 aptamer-displacing inhibitors, retest, confirmation, biochemical, cherry pick 1, bead flow cytometry. aptamer displacement, % at 10 µM. bead-bound GRK2, FAM-aptamer displacement. AID 504451, 2011. 2,000 compounds, 4% hits. shares compounds with GRK2 inh;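 active = aptamer displacement above 40%, near three times the noise of non-fluorescent compounds, on plates passing quality checks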;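 also: negative values mostly reflect intrinsic compound fluorescence rather than true enhancement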
Aptamer quench SP – counter-screen for GRK2 aptamer inhibitors: fluorescent aptamer quenchers; AID 504580; Carboxyfluorescein RNA aptamer on beads, flow cytometry quenching; active compounds read low; shares compounds with GRK2 inh; fluorescence response (% of DMSO), % at 10 µM; 2,000 tested, under 10 active;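 active = compounds that quench the bead-bound fluorescent RNA probe, cutting fluorescence to under half of the solvent control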;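 also: counterscreen run without GRK2 so only probe quenching by compound is measured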
GRK2 confirm 2 – GRK2 aptamer-displacing inhibitors, hit retest, confirmation, biochemical, cherry pick 2, bead flow cytometry; bead-bound GRK2, FAM-aptamer displacement; AID 504782, 2011; inhibition of aptamer binding, % at 10 µM; 360 tested, under 10 active; shares compounds with GRK2 inh;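 active = inhibition of aptamer binding above 40%, about triple the noise seen with nonglowing compounds, on plates passing quality control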;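 also: negative values mostly come from compounds that fluoresce themselves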
FAM quench SP – aptamer fluorescence quenching in GRK2 counter-screen; fluorescence response vs DMSO, % at 10 µM; shares compounds with GRK2 inh; carboxyfluorescein RNA aptamer beads, flow cytometry quenching; active compounds read low; AID 588494; 360 tested, under 10 active;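 active = response vs DMSO under 50%, meaning signal dropped by over half, treated as fluorescence quencher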;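 also: labelled aptamer on streptavidin beads without GRK2 as a quench counter-screen; 100% = bead fluorescence of DMSO wells and lower means quenching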
An asterisk follows results filed as active; · = not tested or not shown.

SMILES | ABCG2 inh | GRK2 inh | Tn7 DDE FP | Tn6 DDE FP | ABCB1 inh | Insulin prom up | GRK2 CP1 | Aptamer quench SP | others
CC(O)c1cccc(NC(=O)C2CCCCC2)c1 (centres undefined) | 0 | 53* | 0 | -5 | 0 | 0.48 | 0 | 102
O=C(CSc1ccccc1)Nc1ccc(Cl)c(S(=O)(=O)N2CCOCC2)c1 | · | 21 | -2 | -7 | · | · | -3 | 97
COc1ccc(NC(=O)CSc2nncn2C)c([N+](=O)[O-])c1 | 2 | 51* | 1 | 0 | 1 | 0.12 | -1 | 104
CC1(C)CC(=O)C2=C(C1)N(Cc1ccco1)C(=O)C2(NC(=O)c1ccc(Cl)cc1Cl)C(F)(F)F (centres undefined) | 2 | 0 | -2 | -5 | 1 | · | · | ·
CC(=O)Nc1ccc2c(c1)nc(CCNC(=O)c1ccccc1)n2C | 0 | 57* | -1 | 0 | 0 | 0.62 | -1 | 99
O=C(CN1CCc2ccccc2C1)Nc1ccccc1C(F)(F)F | · | 48* | 0 | -7 | · | · | 4 | 93
O=Cc1nc(-c2ccc(Cl)cc2)n2ccccc12 | 47 | 1 | -2 | -4 | 0 | -0.08 | · | ·
CCOC(=O)C1CCCN(CCC(C)c2ccccc2)C1 (centres undefined) | -3 | 78* | -8 | -5 | 0 | -0.05 | 2 | 102
Cc1ccc(O)c(C(=O)c2cnc3c(c2)CN(CCC(C)C)C(=O)N3)c1 | 2 | 43* | 5 | -5 | 1 | -0.94 | -2 | 98
CCn1c2ccccc2c2cc(NC(=O)c3cc4c(C)nn(-c5ccccc5)c4s3)ccc21 | · | · | -2 | -4 | · | · | · | ·
CC1(C)NC(=O)N(CC(=O)Nc2ccc(-n3cnnn3)cc2)C1=O | · | 28 | 0 | 4 | · | · | 2 | 95
CN(C(=O)c1ccccc1C(=O)OCC(=O)c1ccccc1)c1ccccc1 | · | 75* | -1 | 1 | · | · | -18 | 98
CCCN(CC(=O)Nc1ccccc1C)C(=O)C1CC(=O)N(c2cccc(C)c2C)C1 (centres undefined) | · | 4 | 4 | 0 | · | · | 1 | 98
O=C(CSc1nccc(=O)[nH]1)Nc1ccc2c(c1)OCCO2 | 14 | 0 | -10 | -4 | 0 | -0.61 | · | ·
CS(=O)(=O)N1CCN=C1SCc1ccc(Br)cc1 | · | 0 | -3 | 0 | · | · | · | ·
CC(C)=NN1C(c2nonc2N)=NOC1(C)C | · | 39 | -1 | 8 | · | 0.05 | -4 | 104
Cc1ccc(CC2(O)CC(C)N(C)CC2C)c(C)c1 (centres undefined) | 1 | 56* | -2 | -5 | 0 | -1.2 | -1 | 104
O=C(Nc1ccc(Cl)cc1)OC1CCC12CCC(c1ccccc1)CC2 (centres undefined) | · | · | 5 | -4 | · | · | · | ·
Cc1ccc(/C=C2/N=C(c3ccccc3)NNC2=O)cc1 | · | 93* | -4 | -2 | · | -0.19 | -2 | 98
